Reference: ChEMBL document CHEMBL3875171, “[1,2]Oxazolo[5,4-e]isoindoles as promising tubulin polymerization inhibitors” (Eur J Med Chem, 2016)
Active and inactive are the calls of the source. No cut-off for these calls is given here.

Experiments:
[1] = Cytotoxicity against human JR8 cells assessed as growth inhibition after 72 hrs by MTS assay; assay type: functional, cell-based; conditions: JR8, 72 h
Summary of the method: (§1)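 Log-phase cells seeded at 4500 cells/50 µL and grown 24 h, then exposed 72 h to 0.01-100 µM compound; vehicle controls 0.01% DMSO. MTS read-out at 490 nm, expressed as % of DMSO-treated cells. Eight replicates per condition, at least three independent repeats; IC50 read graphically from dose-response curves.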

[2] = Cytotoxicity against human M14 cells assessed as growth inhibition after 72 hrs by MTS assay; assay type: functional, cell-based; conditions: M14, 72 h; summary of the method: as §1
[3] = Cytotoxicity against human MCF7 cells assessed as growth inhibition after 72 hrs by MTS assay; assay type: functional, cell-based; conditions: MCF7, 72 h; summary of the method: as §1
[4] = Cytotoxicity against human MDA-MB-231 cells assessed as growth inhibition after 72 hrs by MTS assay; assay type: functional, cell-based; conditions: MDA-MB-231, 72 h; summary of the method: as §1
[5] = Cytotoxicity against human PC3 cells assessed as growth inhibition after 72 hrs by MTS assay; assay type: functional, cell-based; conditions: PC-3, 72 h; summary of the method: as §1
[6] = Cytotoxicity against human DU145 cells assessed as growth inhibition after 72 hrs by MTS assay; assay type: functional, cell-based; conditions: DU-145, 72 h; summary of the method: as §1
[7] = Cytotoxicity against human STO cells assessed as growth inhibition after 72 hrs by MTS assay; assay type: functional, cell-based; summary of the method: as §1
[8] = Cytotoxicity against human MP8 cells assessed as growth inhibition after 72 hrs by MTS assay; assay type: functional, cell-based; conditions: MP8, 72 h; summary of the method: as §1
[9] = Cytotoxicity against human WI38 cells assessed as growth inhibition after 72 hrs by MTS assay; assay type: toxicity, cell-based, WI-38; summary of the method: as §1
[10] = Cytotoxicity against human MCF10A cells assessed as growth inhibition after 72 hrs by MTS assay; assay type: toxicity, cell-based, MCF-10A; summary of the method: as §1
[11] = tested on: STO; assay: Inhibition of alpha-tubulin polymerization in human STO cells assessed as increase in ratio of soluble to polymerized tubulin fraction at 2 nM after 24 hrs by western blot analysis; assay type: cell-based
[12] = tested on: MP8; assay: Inhibition of alpha-tubulin polymerization in human MP8 cells assessed as increase in ratio of soluble to polymerized tubulin fraction at 13 nM after 24 hrs by western blot analysis; assay type: cell-based
[13] = tested on: STO; assay: Cell cycle arrest in human STO cells assessed as accumulation at G2/M phase at antiproliferative IC50 after 48 to 72 hrs by propidium iodide staining based flow cytometry; assay type: functional
Summary of the method: (§2)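 STO or MP8 cells exposed 48 and 72 h to compound at IC50 or IC80 (72-h MTS values), controls 1% DMSO. Adherent plus floating cells fixed in 70% ethanol, stained 30 min at 4°C with propidium iodide 50 µg/mL, RNase, 0.05% NP-40 in PBS. ≥30000 events per flow cytometry sample; Modfit model for G1/S/G2/M percentages; mean of three independent experiments.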

[14] = tested on: MP8; assay: Cell cycle arrest in human MP8 cells assessed as accumulation at G2/M phase at antiproliferative IC50 after 48 to 72 hrs by propidium iodide staining based flow cytometry; assay type: functional; summary of the method: as §2
[15] = Cell cycle arrest in human STO cells assessed as mitotic cells at antiproliferative IC50 after 72 hrs by fluorescence microscopic analysis relative to control; assay type: functional
[16] = Cell cycle arrest in human MP8 cells assessed as mitotic cells at antiproliferative IC50 after 72 hrs by fluorescence microscopic analysis relative to control; assay type: functional
[17] = Displacement of [3H]colchicine from tubulin (unknown origin); set-up: species or system Homo sapiens
[18] = Oral bioavailability in mouse; assay type: ADME, organism-based; conditions: in vivo
[19] = Oral bioavailability in rat; assay type: ADME, organism-based; conditions: in vivo
[20] = Oral bioavailability in dog; assay type: ADME, organism-based, Canis lupus familiaris; conditions: in vivo
[21] = Oral bioavailability in monkey; assay type: ADME, organism-based, Macaca mulatta; conditions: rhesus monkey, in vivo
[22] = Antitumor activity against mouse M5076 cells implanted in mouse assessed as increase in mouse life span at 100 mg/kg/day relative to control; assay type: functional
[23] = Antitumor activity against mouse M5076 cells implanted in mouse assessed as delay in time to develop 1 g tumor volume at 100 mg/kg/day; assay type: functional
[24] = Toxicity in mouse implanted with mouse M5076 cells; assay type: organism-based
[25] = Antitumor activity against human STO cells xenografted in nude mouse assessed as tumor growth inhibition at 5 mg/kg, ip administered once per seven days for 4 weeks starting from day 10 post cell inoculum; assay type: functional; conditions: read-out: TGI
Summary of the method: (§3)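 Female nude mice, 6-8 weeks old; 10^7 exponentially growing STO cells injected s.c. into right flank; eight mice per group. Compound in 10% DMSO/90% saline, 5 mg/kg i.p. q7dx4 from day 10 after inoculum. Tumor diameters measured weekly by caliper, TV = d2×D/2; TVI% = 100 − (mean TV treated/mean TV control × 100). Toxicity scored as body weight loss and lethality.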

[26] = tested on: Mus musculus; assay: Toxicity in nude mouse xenografted with human STO cells assessed as body weight loss at 5 mg/kg, ip administered once per seven days for 4 weeks starting from day 10 post cell inoculum; assay type: organism-based; conditions: in vivo, 672 h; summary of the method: as §3
[27] = tested on: STO; assay: Inhibition of alpha-tubulin polymerization in human STO cells assessed as increase in ratio of soluble to polymerized tubulin fraction at antiproliferative IC50 after 24 hrs by western blot analysis; assay type: cell-based
[28] = tested on: MP8; assay: Inhibition of alpha-tubulin polymerization in human MP8 cells assessed as increase in ratio of soluble to polymerized tubulin fraction at antiproliferative IC50 after 24 hrs by western blot analysis; assay type: cell-based
[29] = tested on: MP8; assay: Cell cycle arrest in human MP8 cells assessed as reduction G1 phase at antiproliferative IC50 after 48 to 72 hrs by propidium iodide staining based flow cytometry; assay type: functional; summary of the method: as §2
[30] = tested on: MP8; assay: Cell cycle arrest in human MP8 cells assessed as reduction G1 phase at antiproliferative IC80 after 48 to 72 hrs by propidium iodide staining based flow cytometry; assay type: functional; summary of the method: as §2
[31] = tested on: STO; assay: Cell cycle arrest in human STO cells assessed as reduction G1 phase at antiproliferative IC50 after 48 to 72 hrs by propidium iodide staining based flow cytometry; assay type: functional; summary of the method: as §2
[32] = tested on: STO; assay: Cell cycle arrest in human STO cells assessed as reduction G1 phase at antiproliferative IC80 after 48 to 72 hrs by propidium iodide staining based flow cytometry; assay type: functional; summary of the method: as §2

| SMILES | IC50 [1] [µM] | IC50 [2] [µM] | IC50 [3] [µM] | IC50 [4] [µM] | IC50 [5] [µM] | IC50 [6] [µM] | IC50 [7] [µM] | IC50 [8] [µM] | IC50 at 72 h [9] [µM] | IC50 at 72 h [10] [µM] | also measured |
| --- | --- | --- | --- | --- | --- | --- | --- | --- | --- | --- | --- |
| COc1ccc(-n2cc3c(c2)-c2oncc2CC3)cc1 | 61.6 | 58.5 | 79.6 | 57.5 | 79.9 | 81.1 | 25.5 | 21.2 | – | – | – |
| COc1ccc(Cn2cc3c(c2)-c2oncc2CC3)cc1OC | 0.85 | 0.96 | 1.03 | 0.88 | 0.79 | 0.87 | 0.64 | 0.51 | > 100 | > 100 | – |
| c1ccc(Cn2cc3c(c2)-c2oncc2CC3)cc1 | 5.14 | 6.88 | 11.3 | 19.6 | 13.5 | 15.2 | 0.79 | 0.69 | > 100 | > 100 | – |
| Cc1c2c(cn1C)CCc1cnoc1-2 | > 100 | > 100 | > 100 | > 100 | > 100 | > 100 | > 100 | > 100 | – | – | – |
| COc1cccc(Cn2cc3c(c2)-c2oncc2CC3)c1OC | > 100 | > 100 | > 100 | > 100 | > 100 | > 100 | > 100 | > 100 | – | – | – |
| CCC1=C[C@@H]2CN(C1)Cc1c([nH]c3ccccc13)[C@@](C(=O)OC)(c1cc3c(cc1OC)N(C)[C@H]1[C@@](O)(C(=O)OC)[C@H](OC(C)=O)[C@]4(CC)C=CCN5CC[C@]31[C@@H]54)C2 [VINORELBINE] | – | – | – | – | – | – | – | – | – | – | inhibition [11]: Active; inhibition [12]: Active; Activity [13]: Active; Activity [14]: Active; Activity [15]: 35 - 70%; Activity [16]: 35 - 70% |
| Cn1cc2c(c1)-c1oncc1CC2 | 58.4 | 65.8 | 86.6 | 55.4 | 77.1 | 69.3 | 28.1 | 26.7 | – | – | – |
| COc1cc([C@H]2CN=C(c3ccc4c(ccn4C)c3)O2)cc(OC)c1OC | – | – | – | – | – | – | – | – | – | – | Ki [17]: 0.65 µM; bioavailability [18]: 6.5 to 18.6%; bioavailability [19]: 6.5 to 18.6%; bioavailability [20]: 6.5 to 18.6%; bioavailability [21]: 6.5 to 18.6%; Activity [22]: 206%; Time [23]: 28 days; MTD [24]: 100 mg/kg/day |
| COc1cccc(Cn2cc3c(c2)-c2oncc2CC3)c1 | 0.96 | 1.02 | 1.17 | 0.85 | 0.96 | 1.37 | 0.46 | 0.51 | > 100 | > 100 | – |
| COc1ccc(Cn2cc3c(c2)-c2oncc2CC3)cc1 | 9.15 | 12.5 | 7.89 | 15.6 | 18.6 | 15.2 | > 100 | > 100 | > 100 | > 100 | – |
| CCOC(=O)c1c2c(c(C)n1C)-c1oncc1CC2 | > 100 | > 100 | > 100 | > 100 | > 100 | > 100 | > 100 | > 100 | – | – | – |
| COc1ccc(OC)c(Cn2cc3c(c2)-c2oncc2CC3)c1 | 19.2 | 16.8 | 15.2 | 19.6 | 23.7 | 19.5 | > 100 | > 100 | > 100 | > 100 | – |
| CC(=O)O[C@H]1C(=O)[C@@]2(C)[C@H]([C@H](OC(=O)c3ccccc3)[C@]3(O)C[C@H](OC(=O)[C@H](O)[C@@H](NC(=O)c4ccccc4)c4ccccc4)C(C)=C1C3(C)C)[C@]1(OC(C)=O)CO[C@@H]1C[C@@H]2O [PACLITAXEL] | – | – | – | – | – | – | – | – | – | – | Activity [13]: Active; Activity [14]: Active; Activity [15]: 35 - 70%; Activity [16]: 35 - 70% |
| CCOC(=O)c1c2c(c(C)n1Cc1ccc(OC)cc1)-c1oncc1CC2 | > 100 | > 100 | > 100 | > 100 | > 100 | > 100 | > 100 | > 100 | – | – | – |
| CCOC(=O)c1c2c(c(C)n1Cc1ccccc1)-c1oncc1CC2 | > 100 | > 100 | > 100 | > 100 | > 100 | > 100 | > 100 | > 100 | – | – | – |
| c1ccc(-n2cc3c(c2)-c2oncc2CC3)cc1 | 59.6 | 63.4 | 81.2 | 68.4 | 70.5 | 76.4 | 29.5 | 25.3 | – | – | – |
| COc1ccccc1Cn1cc2c(c1)-c1oncc1CC2 | 16.2 | 20.5 | 19.4 | 14.4 | 18.6 | 17.5 | 0.79 | 1.52 | > 100 | > 100 | – |
| COc1cc(Cn2cc3c(c2)-c2oncc2CC3)cc(OC)c1 | 0.23 | 0.31 | 0.33 | 0.32 | 0.27 | 0.31 | 0.06 | 0.07 | > 100 | > 100 | inhibition in vivo at 5 mg/kg [25]: 51%; Activity [26]: Non-Toxic; inhibition [27]: Active; inhibition [28]: Active; Activity [29]: Active; Activity [30]: Active; Activity [31]: Active; Activity [32]: Active; Activity [15]: 35 - 70%; Activity [16]: 35 - 70% |
| COc1cc(Cn2cc3c(c2)-c2oncc2CC3)cc(OC)c1OC | 0.63 | 0.89 | 0.92 | 0.75 | 0.87 | 0.99 | 0.62 | 0.73 | > 100 | > 100 | – |
| Cc1c2c(cn1Cc1ccccc1)CCc1cnoc1-2 | > 100 | > 100 | > 100 | > 100 | > 100 | > 100 | > 100 | > 100 | – | – | – |
| Cc1ccc(Cn2cc3c(c2)-c2oncc2CC3)cc1 | > 100 | > 100 | > 100 | > 100 | > 100 | > 100 | > 100 | > 100 | – | – | – |
